# Key:
# Heart [1] = test: Biodistribution in ICR mouse heart at 5 to 10 uCi, iv after 2 hrs; type: ADME, organism-based; conditions: in vivo
# How it was run: (§1)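 Male ICR mice (22–25 g) under isoflurane anesthesia; [125I] or [18F] tracer (5–10 μCi) in 0.15 mL of 0.1% bovine serum albumin solution injected into the tail vein. Groups of n = 3 per time point, killed by cervical dislocation. Organs removed, weighed and gamma-counted against diluted aliquots of injected dose, giving % dose/organ and % ID/g. Total blood activity assumed as 7% of body weight.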
# Muscle tissue [2] = test: Biodistribution in ICR mouse muscle at 5 to 10 uCi, iv after 2 mins; type: ADME, organism-based; conditions: in vivo; how it was run: as §1
# Muscle tissue [3] = test: Biodistribution in ICR mouse muscle at 5 to 10 uCi, iv after 30 mins; type: ADME, organism-based; conditions: in vivo, 0.5 h; how it was run: as §1
# Muscle tissue [4] = test: Biodistribution in ICR mouse muscle at 5 to 10 uCi, iv after 1 hr; type: ADME, organism-based; conditions: in vivo; how it was run: as §1
# Muscle tissue [5] = test: Biodistribution in ICR mouse muscle at 5 to 10 uCi, iv after 2 hrs; type: ADME, organism-based; conditions: in vivo; how it was run: as §1
# Lung [6] = test: Biodistribution in ICR mouse lung at 5 to 10 uCi, iv after 2 mins; type: ADME, organism-based; conditions: in vivo; how it was run: as §1
# Lung [7] = test: Biodistribution in ICR mouse lung at 5 to 10 uCi, iv after 30 mins; type: ADME, organism-based; conditions: in vivo, 0.5 h; how it was run: as §1
# Lung [8] = test: Biodistribution in ICR mouse lung at 5 to 10 uCi, iv after 1 hr; type: ADME, organism-based; conditions: in vivo; how it was run: as §1
# [9] = Partition coefficient, log P of the compound; type: physicochemical; conditions: octanol/water
# How it was run: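 [125I] or [18F] tracer mixed with 3 g each of 1-octanol and 0.1 M phosphate buffer pH 7.4. Vortexed 3 min at room temperature, then centrifuged 5 min. Two 0.5 g samples from each layer counted; PC is the ratio of cpm/g in octanol to cpm/g in buffer. The octanol layer was repartitioned until values were consistent.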
# Blood [10] = test: Biodistribution in ICR mouse blood at 5 to 10 uCi, iv after 2 mins; type: ADME, organism-based; conditions: in vivo; how it was run: as §1
# Blood [11] = test: Biodistribution in ICR mouse blood at 5 to 10 uCi, iv after 30 mins; type: ADME, organism-based; conditions: in vivo, 0.5 h; how it was run: as §1
# Blood [12] = test: Biodistribution in ICR mouse blood at 5 to 10 uCi, iv after 1 hr; type: ADME, organism-based; conditions: in vivo; how it was run: as §1
# Blood [13] = test: Biodistribution in ICR mouse blood at 5 to 10 uCi, iv after 2 hrs; type: ADME, organism-based; conditions: in vivo; how it was run: as §1
# Heart [14] = test: Biodistribution in ICR mouse heart at 5 to 10 uCi, iv after 2 mins; type: ADME, organism-based; conditions: in vivo; how it was run: as §1
# Heart [15] = test: Biodistribution in ICR mouse heart at 5 to 10 uCi, iv after 30 mins; type: ADME, organism-based; conditions: in vivo, 0.5 h; how it was run: as §1
# Heart [16] = test: Biodistribution in ICR mouse heart at 5 to 10 uCi, iv after 1 hr; type: ADME, organism-based; conditions: in vivo; how it was run: as §1
# Lung [17] = test: Biodistribution in ICR mouse lung at 5 to 10 uCi, iv after 2 hrs; type: ADME, organism-based; conditions: in vivo; how it was run: as §1
# Kidney [18] = test: Biodistribution in ICR mouse kidney at 5 to 10 uCi, iv after 2 mins; type: ADME, organism-based; conditions: in vivo; how it was run: as §1
# Kidney [19] = test: Biodistribution in ICR mouse kidney at 5 to 10 uCi, iv after 30 mins; type: ADME, organism-based; conditions: in vivo, 0.5 h; how it was run: as §1
# Kidney [20] = test: Biodistribution in ICR mouse kidney at 5 to 10 uCi, iv after 1 hr; type: ADME, organism-based; conditions: in vivo; how it was run: as §1
# Kidney [21] = test: Biodistribution in ICR mouse kidney at 5 to 10 uCi, iv after 2 hrs; type: ADME, organism-based; conditions: in vivo; how it was run: as §1
# Spleen [22] = test: Biodistribution in ICR mouse spleen at 5 to 10 uCi, iv after 2 mins; type: ADME, organism-based; conditions: in vivo; how it was run: as §1
# Spleen [23] = test: Biodistribution in ICR mouse spleen at 5 to 10 uCi, iv after 30 mins; type: ADME, organism-based; conditions: in vivo, 0.5 h; how it was run: as §1
# Spleen [24] = test: Biodistribution in ICR mouse spleen at 5 to 10 uCi, iv after 1 hr; type: ADME, organism-based; conditions: in vivo; how it was run: as §1
# Spleen [25] = test: Biodistribution in ICR mouse spleen at 5 to 10 uCi, iv after 2 hrs; type: ADME, organism-based; conditions: in vivo; how it was run: as §1
# Liver [26] = test: Biodistribution in ICR mouse liver at 5 to 10 uCi, iv after 2 mins; type: ADME, organism-based; conditions: in vivo; how it was run: as §1
# Liver [27] = test: Biodistribution in ICR mouse liver at 5 to 10 uCi, iv after 30 mins; type: ADME, organism-based; conditions: in vivo, 0.5 h; how it was run: as §1
# Liver [28] = test: Biodistribution in ICR mouse liver at 5 to 10 uCi, iv after 1 hr; type: ADME, organism-based; conditions: in vivo; how it was run: as §1
# Liver [29] = test: Biodistribution in ICR mouse liver at 5 to 10 uCi, iv after 2 hrs; type: ADME, organism-based; conditions: in vivo; how it was run: as §1
# Zone of skin [30] = test: Biodistribution in ICR mouse skin at 5 to 10 uCi, iv after 2 mins; type: ADME, organism-based; conditions: in vivo; how it was run: as §1
# Zone of skin [31] = test: Biodistribution in ICR mouse skin at 5 to 10 uCi, iv after 30 mins; type: ADME, organism-based; conditions: in vivo, 0.5 h; how it was run: as §1
# Zone of skin [32] = test: Biodistribution in ICR mouse skin at 5 to 10 uCi, iv after 1 hr; type: ADME, organism-based; conditions: in vivo; how it was run: as §1
# Zone of skin [33] = test: Biodistribution in ICR mouse skin at 5 to 10 uCi, iv after 2 hrs; type: ADME, organism-based; conditions: in vivo; how it was run: as §1
# Brain [34] = test: Biodistribution in ICR mouse brain at 5 to 10 uCi, iv after 2 mins; type: ADME, organism-based; conditions: in vivo; how it was run: as §1
# Brain [35] = test: Biodistribution in ICR mouse brain at 5 to 10 uCi, iv after 30 mins; type: ADME, organism-based; conditions: in vivo, 0.5 h; how it was run: as §1
# Brain [36] = test: Biodistribution in ICR mouse brain at 5 to 10 uCi, iv after 1 hr; type: ADME, organism-based; conditions: in vivo; how it was run: as §1
# Brain [37] = test: Biodistribution in ICR mouse brain at 5 to 10 uCi, iv after 2 hrs; type: ADME, organism-based; conditions: in vivo; how it was run: as §1
# Thyroid gland [38] = test: Biodistribution in ICR mouse thyroid at 5 to 10 uCi, iv after 2 mins; type: ADME, organism-based; conditions: in vivo; how it was run: as §1
# Thyroid gland [39] = test: Biodistribution in ICR mouse thyroid at 5 to 10 uCi, iv after 30 mins; type: ADME, organism-based; conditions: in vivo, 0.5 h; how it was run: as §1
# Thyroid gland [40] = test: Biodistribution in ICR mouse thyroid at 5 to 10 uCi, iv after 1 hr; type: ADME, organism-based; conditions: in vivo; how it was run: as §1
# [41] = Displacement of [125I]IMPY from beta amyloid protein plaques in Alzheimer's disease patient brain; design: species or system Homo sapiens
# How it was run: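 Competition binding to pooled gray-matter homogenates from four AD brains (approximately 100 mg wet tissue/mL in PBS pH 7.4; 20–50 μg per tube). [125I]2 at 0.04–0.06 nM; inhibitors 10^-5–10^-10 M in PBS with 0.1% BSA; final volume 1 mL. Nonspecific binding with 600 nM 2. Incubated 37 °C, 2 h; GF/B filtration, gamma counting. Ki from nonlinear regression.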
smiles,measurement,setting,value
CN(C)c1ccc(-c2cn(-c3ccc(OCC[18F])cc3)nn2)cc1,Drug uptake,Heart [1],1.83 % ID/g
same,Drug uptake,Muscle tissue [2],0.73 % ID/g
same,Drug uptake,Muscle tissue [3],1.51 % ID/g
same,Drug uptake,Muscle tissue [4],1.33 % ID/g
same,Drug uptake,Muscle tissue [5],1.11 % ID/g
same,Drug uptake,Lung [6],5.68 % ID/g
same,Drug uptake,Lung [7],2.72 % ID/g
same,Drug uptake,Lung [8],2.03 % ID/g
same,logP,[9],2.7
same,Drug uptake,Blood [10],2.63 % ID/g
same,Drug uptake,Blood [11],2.65 % ID/g
same,Drug uptake,Blood [12],2.45 % ID/g
same,Drug uptake,Blood [13],2.3 % ID/g
same,Drug uptake,Heart [14],4.25 % ID/g
same,Drug uptake,Heart [15],2.28 % ID/g
same,Drug uptake,Heart [16],2.02 % ID/g
same,Drug uptake,Lung [17],1.79 % ID/g
same,Drug uptake,Kidney [18],6.94 % ID/g
same,Drug uptake,Kidney [19],3.35 % ID/g
same,Drug uptake,Kidney [20],2.44 % ID/g
same,Drug uptake,Kidney [21],2.01 % ID/g
same,Drug uptake,Spleen [22],4.04 % ID/g
same,Drug uptake,Spleen [23],2.21 % ID/g
same,Drug uptake,Spleen [24],1.66 % ID/g
same,Drug uptake,Spleen [25],1.43 % ID/g
same,Drug uptake,Liver [26],11.6 % ID/g
same,Drug uptake,Liver [27],5.54 % ID/g
same,Drug uptake,Liver [28],3.52 % ID/g
same,Drug uptake,Liver [29],2.69 % ID/g
same,Drug uptake,Zone of skin [30],0.51 % ID/g
same,Drug uptake,Zone of skin [31],1.82 % ID/g
same,Drug uptake,Zone of skin [32],1.72 % ID/g
same,Drug uptake,Zone of skin [33],1.42 % ID/g
same,Drug uptake,Brain [34],5.92 % ID/g
same,Drug uptake,Brain [35],2.53 % ID/g
same,Drug uptake,Brain [36],2.34 % ID/g
same,Drug uptake,Brain [37],2.08 % ID/g
same,Drug uptake,Thyroid gland [38],1.41 % ID/g
same,Drug uptake,Thyroid gland [39],1.89 % ID/g
same,Drug uptake,Thyroid gland [40],3.25 % ID/g
CN(C)c1ccc(-c2cn(-c3ccc(OCCC[18F])cc3)nn2)cc1,Drug uptake,Heart [1],0.23 % ID/g
same,Drug uptake,Muscle tissue [2],0.89 % ID/g
same,Drug uptake,Muscle tissue [3],1.03 % ID/g
same,Drug uptake,Muscle tissue [4],0.36 % ID/g
same,Drug uptake,Muscle tissue [5],0.1 % ID/g
same,Drug uptake,Lung [6],7.65 % ID/g
same,Drug uptake,Lung [7],2.4 % ID/g
same,Drug uptake,Lung [8],0.88 % ID/g
same,logP,[9],2.7
same,Drug uptake,Blood [10],3.23 % ID/g
same,Drug uptake,Blood [11],1.91 % ID/g
same,Drug uptake,Blood [12],0.75 % ID/g
same,Drug uptake,Blood [13],0.31 % ID/g
same,Drug uptake,Heart [14],5.79 % ID/g
same,Drug uptake,Heart [15],1.93 % ID/g
same,Drug uptake,Heart [16],0.69 % ID/g
same,Drug uptake,Lung [17],0.76 % ID/g
same,Drug uptake,Kidney [18],9.01 % ID/g
same,Drug uptake,Kidney [19],3.68 % ID/g
same,Drug uptake,Kidney [20],2.69 % ID/g
same,Drug uptake,Kidney [21],0.35 % ID/g
same,Drug uptake,Spleen [22],3.98 % ID/g
same,Drug uptake,Spleen [23],1.29 % ID/g
same,Drug uptake,Spleen [24],0.58 % ID/g
same,Drug uptake,Spleen [25],0.17 % ID/g
same,Drug uptake,Liver [26],15.6 % ID/g
same,Drug uptake,Liver [27],5.06 % ID/g
same,Drug uptake,Liver [28],2.06 % ID/g
same,Drug uptake,Liver [29],0.76 % ID/g
same,Drug uptake,Zone of skin [30],0.93 % ID/g
same,Drug uptake,Zone of skin [31],1.41 % ID/g
same,Drug uptake,Zone of skin [32],0.41 % ID/g
same,Drug uptake,Zone of skin [33],0.11 % ID/g
same,Drug uptake,Brain [34],6.56 % ID/g
same,Drug uptake,Brain [35],2.84 % ID/g
same,Drug uptake,Brain [36],1.81 % ID/g
same,Drug uptake,Brain [37],1.29 % ID/g
same,Drug uptake,Thyroid gland [38],1.57 % ID/g
same,Drug uptake,Thyroid gland [39],9.62 % ID/g
same,Drug uptake,Thyroid gland [40],16.87 % ID/g
CN(C)c1ccc(-c2cn(-c3ccc(OCCOCCOCCO)cc3)nn2)cc1,Ki,[41],16.5 nM
CN(C)c1ccc(-c2cn(-c3ccc(OCCO)cc3)nn2)cc1,Ki,[41],10 nM
CN(C)c1ccc(-c2cn(-c3ccc(OCCOCCOCCF)cc3)nn2)cc1,Ki,[41],8.4 nM
CNc1ccc(-c2cn(-c3ccc(OCCOCCOCCF)cc3)nn2)cc1,Ki,[41],30 nM

# Reference: ChEMBL document CHEMBL1145427, “Quick assembly of 1,4-diphenyltriazoles as probes targeting beta-amyloid aggregates in Alzheimer's disease” (J Med Chem, 2007)
